Laboratory results: ChEMBL document CHEMBL1143047, “Aminoglycoside antibiotic derivatives: preparation and evaluation of toxicity on cochlea and vestibular tissues and antimicrobial activity” (Bioorg Med Chem, 2007)
The source made the active and inactive calls.

Experiments:
Micrococcus luteus = assay: Antimicrobial activity against Micrococcus luteus ATCC 9341 at 15 mg/ml after 24 hrs by micro dilution method; type: functional, organism-based
Outline: (§1)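 Broth microdilution with about 5 × 10^4 CFU/mL per well. Compounds were dissolved in sterile water or in 10% DMSO/water and tested at 15 mg/mL in duplicate. Incubation was 24 h at 35 °C. Growth was scored qualitatively by medium turbidity (growth or no growth) against an inoculated-medium positive control and a medium-only negative control.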

Cavia porcellus [1] = species on record: Cavia porcellus; assay: Ototoxicity assessed as cochlear inner cells damage in Albino guinea pig with transtympanic application in right ear relative to left ear control; type: toxicity, organism-based; design: concentration or dose not given beside the values; conditions: other
Outline: (§2)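 Albino guinea pigs (400–600 g) screened by Preyer reflex and otoscopy, with DPOAE/BEAP thresholds up to 5 dB in both ears under ketamine 65 mg/kg. Right ear got a transtympanic sample (0.08–0.10 mL, 0.22 mmol/mL, in water or DMSO); left ear got saline or DMSO; 06 animals. Cochlear hair cells and vestibule (semicircular channels, utriculus, sacculus) scored by SEM after glutaraldehyde/osmium fixation.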

Staphylococcus aureus = assay: Antimicrobial activity against Staphylococcus aureus ATCC 6538 at 15 mg/ml after 24 hrs by micro dilution method; type: functional, organism-based; outline: as §1
Pseudomonas aeruginosa = assay: Antimicrobial activity against Pseudomonas aeruginosa ATCC 27853 at 15 mg/ml after 24 hrs by micro dilution method; type: functional, organism-based; outline: as §1
Cavia porcellus [2] = species on record: Cavia porcellus; assay: Ototoxicity assessed as vestibular damage in Albino guinea pig with transtympanic application in right ear relative to left ear control; type: toxicity, organism-based; design: concentration or dose not given beside the values; conditions: in vivo, other; outline: as §2
[3] = tested on: Staphylococcus epidermidis; assay: Antimicrobial activity against Staphylococcus epidermidis ATCC 12228 at 15 mg/ml after 24 hrs by micro dilution method; type: functional, organism-based; outline: as §1
Cavia porcellus [4] = species on record: Cavia porcellus; assay: Ototoxicity assessed as cochlear outer cells damage in Albino guinea pig with transtympanic application in right ear relative to left ear control; type: toxicity, organism-based; design: concentration or dose not given beside the values; conditions: other; outline: as §2
Escherichia coli = assay: Antimicrobial activity against Escherichia coli ATCC 25922 at 15 mg/ml after 24 hrs by micro dilution method; type: functional, organism-based; outline: as §1

Compound	Activity (Micrococcus luteus)	Activity (Cavia porcellus [1]) [%]	Activity (Staphylococcus aureus)	Activity (Pseudomonas aeruginosa)	Activity (Cavia porcellus [2]) [%]	Activity [3]	Activity (Cavia porcellus [4]) [%]	Activity (Escherichia coli)
NC[C@@H]1O[C@H](O[C@H]2[C@@H](O)[C@H](O[C@@H]3[C@@H](O)[C@H](N)C[C@H](N)[C@H]3O[C@H]3O[C@H](CN)[C@@H](O)[C@H](O)[C@H]3N)O[C@@H]2CO)[C@H](N)[C@@H](O)[C@@H]1O [FRAMYCETIN]	Active	0	Active	Active	50	Active	100	Active
COC1OC[C@@H](O)[C@@H](O[C@H]2O[C@@H](CN)[C@@H](O)[C@H](O)[C@H]2N)[C@H]1O (some centres undefined) [METHYL-NEOBIOSAMINIDE B]	Active	0	Active	Active	100	Active	0	Active
CC(=O)NC[C@H]1O[C@H](O[C@@H]2[C@@H](O)[C@H](O)[C@@H](NC(C)=O)C[C@H]2NC(C)=O)[C@H](NC(C)=O)[C@@H](O)[C@@H]1O	Active	0	Active	inactive	0	Active	0	Active
O=C(NC[C@H]1O[C@H](O[C@@H]2[C@@H](O)[C@H](O)[C@@H](NC(=O)OCc3ccccc3)C[C@H]2NC(=O)OCc2ccccc2)[C@H](NC(=O)OCc2ccccc2)[C@@H](O)[C@@H]1O)OCc1ccccc1		0			0		100	
N[C@@H]1C[C@H](N)[C@@H](O)[C@H](O)[C@H]1O	Active	0	inactive	inactive	0	inactive	0	inactive
COC(=O)NC[C@H]1O[C@H](O[C@@H]2[C@@H](O)[C@H](O)[C@@H](NC(=O)OC)C[C@H]2NC(=O)OC)[C@H](NC(=O)OC)[C@@H](O)[C@@H]1O		0			0		0	
COc1ccc(/C=N\[C@H]2[C@@H](O[C@@H]3[C@@H](O)[C@H](O)[C@@H](/N=C/c4ccc(OC)cc4)C[C@H]3/N=C/c3ccc(OC)cc3)O[C@H](C/N=C/c3ccc(OC)cc3)[C@@H](O)[C@@H]2O)cc1		100			0		0	
NC[C@H]1O[C@H](O[C@H]2[C@H](O)[C@@H](O)[C@H](N)C[C@@H]2N)[C@H](N)[C@@H](O)[C@@H]1O [NEAMINE]	Active	0	Active	Active	100	Active	100	Active
